Screening data as filed in PubChem.
The list is not random: actives were taken first. Their share in the collection is about 1.5%.
b-catenin transl – modulators of beta-catenin nuclear translocation, primary screen, imaging, HeLa cells, immunofluorescence, high-content. nuclear translocation activity, % at 5 µM. actives 0.3% (n = 190,000). AID 1665, 2009;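 active = nuclear translocation activity above 50% at 5 µM, with a well cell count of 50 or more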;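 also: per-cell ratio of nuclear to cytoplasmic median beta-catenin stain intensity; plate controls were DMSO negative control for no effect and GSK-3 inhibitor IX positive control for full effect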
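Read-out: Nuclear/cytoplasmic beta-catenin signal ratio, % activation | Assay system: Human HeLa cell line | Times: 24 h compound exposure at 37°C, 5% CO2 | Signal: Fluorescence imaging of beta-catenin antibody stain plus DAPI | Dosing: 5 µM primary, 0.02–20 µM confirmation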
MT stabilizer – microtubule stabilizers in HeLa cells, primary screen, imaging, high-content imaging. HeLa tubulin immunostaining HCS, 24 h; share of cells brighter than vehicle mean+2SD. % tubulin-high responders, % at 10 µM. actives 0.83% (n = 200,000). AID 2205, 2009;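 active = plate Z-score above 3 for both tubulin-high and condensed-nucleus cell shares, with cell loss under 80%, at 10 µM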;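 also: anti alpha tubulin signal scored within the nucleus-defined area of each cell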
Rad51 HR inh – human RAD51 strand exchange inhibitors, primary screen, biochemical, fluorescence; DNA repair protein RAD51 homolog 1 (Homo sapiens), Q06609; hRad51 DNA strand exchange, fluorescence dequenching; inhibition, % at 10 µM; actives 0.085% (n = 200,000); AID 1385, 2008;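 active = inhibition above 40% at the single screening dose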;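 also: 0% = DMSO control wells and 100% = blanks with heterologous ssDNA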
Target sequence (Q06609 whole entry, looked up): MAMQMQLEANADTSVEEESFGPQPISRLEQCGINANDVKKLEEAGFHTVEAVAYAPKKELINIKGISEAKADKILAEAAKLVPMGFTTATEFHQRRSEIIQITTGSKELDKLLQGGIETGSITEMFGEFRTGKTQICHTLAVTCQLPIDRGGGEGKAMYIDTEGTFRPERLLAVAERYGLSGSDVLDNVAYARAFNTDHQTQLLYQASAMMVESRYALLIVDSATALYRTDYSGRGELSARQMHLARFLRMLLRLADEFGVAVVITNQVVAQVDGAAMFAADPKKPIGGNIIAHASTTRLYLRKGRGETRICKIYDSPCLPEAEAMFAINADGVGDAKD
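Test system – preformed human Rad51 ssDNA filaments · Reagent – Donor/quencher-labelled 47-bp dsDNA substrate · Incubation – 37 °C 15-min filament assembly, 30-min compound preincubation, 15-min exchange · Signal – FRET fluorescence dequenching, excitation 485 nm, emission 520 nm · Read-out – percent inhibition from fluorescence, normalised to plate control and blank means · Benchmarks – plate control and blank wells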
Dynein transport – inhibitors of GR-EGFP nuclear translocation, primary screen, dynein cargo transport inhibitor project, imaging, high-content, 3617.4 mouse cells; z-score, hits read low; actives 0.47% (n = 220,000); test concentration mostly 20 µM; stimulated with dexamethasone, 1 µM; active compounds read low;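 active = plate z-score of nuclear minus cytoplasmic receptor signal below a set negative limit, without overly bright fluorescence or cell loss, cut at about -3.5 in these data, passing the limit was not always enough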;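 also: z-score of nuclear minus cytoplasmic ring GR-EGFP intensity difference per well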
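Also added – dexamethasone, 1.0 µM final · Buffer or medium – tet-free, stripped-serum medium · Schedule – induction 48 h, compound 1 h, agonist 30 min · Detection – formaldehyde fixation, Hoechst nuclear stain, 10x automated fluorescence imaging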
Tb hexokinase – Trypanosoma brucei hexokinase 1 inhibitors, primary screen, biochemical, G6PDH-coupled NADH absorbance, MLSCN library; recombinant TbHK1, G6PDH-coupled NADH A340; hexokinase 1 [Trypanosoma brucei]; inhibition, % at 10 µM; actives 0.11% (n = 220,000);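 active = inhibition of 50% or more in the single-dose primary screen; inactive = inhibition below 50%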
An asterisk follows results filed as active.

`O=C(Nc1ccc(NC(=O)c2cccs2)cc1Cl)c1ccco1` gave b-catenin transl 2, MT stabilizer 4, Rad51 HR inh 13, Dynein transport -0.29 and Tb hexokinase -1.
Screening CC1(C)Cc2nc3sc4c(SCC(=O)NCc5ccco5)ncnc4c3cc2CO1 returned b-catenin transl 59*, MT stabilizer 29*, Rad51 HR inh 1, Dynein transport -1.3 and Tb hexokinase -11.
`COc1ccc2nc(C)cc(SCC(=O)N/N=C/c3cccc4ccccc34)c2c1` gave b-catenin transl 77*, MT stabilizer 41, Rad51 HR inh -4, Dynein transport -0.1 and Tb hexokinase -28.
Screening COC(=O)[C@H](C)NC(=O)Nc1ccc(Oc2ccccc2)cc1 returned b-catenin transl -4, MT stabilizer 6, Rad51 HR inh 7, Dynein transport -0.23 and Tb hexokinase 0.
Cc1ccccc1NC(=O)CSc1nc2cc3c(cc2cc1C)CCC3 was read as MT stabilizer 36*, Rad51 HR inh 4, Dynein transport 0.13 and Tb hexokinase -2.
For CCN(CC)c1nc(-c2ccccn2)nc(-c2ccccc2)c1C#N the results were b-catenin transl -2, MT stabilizer 2, Rad51 HR inh -9, Dynein transport -1.2 and Tb hexokinase -7.
For CCO[C@H]1OC(C(=O)NCc2nc3ccccc3[nH]2)=C[C@@H](C2CC2)[C@@H]1CCCO the results were b-catenin transl 122*, MT stabilizer 22*, Rad51 HR inh -2, Dynein transport 0.2 and Tb hexokinase -3.
For CC(C)C(=O)Nc1c2c(nc3c1CCC3)CCCC2 the results were b-catenin transl -8, MT stabilizer 1, Rad51 HR inh 0, Dynein transport -0.038 and Tb hexokinase 3.
For N#C/C(=C\c1ccc(F)c(F)c1)C(=O)NC1CCCCC1 the results were b-catenin transl 1, MT stabilizer 7, Rad51 HR inh 11, Dynein transport 1 and Tb hexokinase 4.
For CN(C)c1ccc(/C=C/c2ccc3c4ccccc4ccc3[n+]2-c2ccccc2)cc1 the results were b-catenin transl inconclusive, MT stabilizer 83, Rad51 HR inh 51*, Dynein transport -0.72 and Tb hexokinase 15.
For COCCn1nnnc1C(C(C)C)N1CCOCC1 (stereo unspecified) the results were b-catenin transl -2, MT stabilizer 2, Rad51 HR inh 0, Dynein transport 1 and Tb hexokinase -1.
CCCCCOCC1CC(C/C(C)=N/Nc2nc(-c3ccccc3)cs2)C(=O)O1 (stereo unspecified) was read as MT stabilizer 2, Rad51 HR inh 62*, Dynein transport -0.17 and Tb hexokinase -2.
Clc1ccc(Nc2c3c(nc4ncnn24)CCC3)cc1 was read as b-catenin transl 0, Rad51 HR inh -2, Dynein transport -1.1 and Tb hexokinase -5.
`c1ccc(-n2c(-c3ccco3)nnc2N2CCOCC2)cc1` gave b-catenin transl 0, MT stabilizer 4, Rad51 HR inh -1, Dynein transport 1.5 and Tb hexokinase -2.
`CC1(C)Cc2c(sc3ncnc(NNC(=S)NCc4ccccc4)c23)CO1` gave b-catenin transl 0, MT stabilizer 29*, Dynein transport -0.096 and Tb hexokinase -6.
Screening COc1cccc2c(SCC(=O)N/N=C/c3ccc(O)c(O)c3)cc(C)nc12 returned b-catenin transl -5, MT stabilizer 10*, Rad51 HR inh 5, Dynein transport -0.92 and Tb hexokinase -20.
Screening Cc1ccccc1S(=O)(=O)NC1=NCCCCC1 returned b-catenin transl 0, MT stabilizer 14*, Rad51 HR inh 3, Dynein transport 0.086 and Tb hexokinase 5.
CCOC(=O)N1CCc2c(sc3c2C(=O)NC(c2ccccc2)N3)C1 (stereo unspecified) was read as b-catenin transl 134*, MT stabilizer 22*, Dynein transport -1 and Tb hexokinase -7.
